Results taken from PMC12900291 (European journal of medicinal chemistry, 2025).
Several values for one entry are separate records, joined by “and”; a condition that tells them apart may be missing. Equal entries are not always repeated.

Columns and labels:
SERCA2a [1] = target: T1, SERCA2a (Sus scrofa, UniProt P11607); experiment: NADH-coupled enzyme-linked Ca2+-ATPase activity assay in cardiac SR vesicles; format: biochemical, porcine; settings: for Max increase (%) / Max decrease (%): Ca2+-ATPase activity, mean±SD, n=4-6; for Max increase (%): vs no compound
T1 sequence (P11607 1-997 isoform P11607-2): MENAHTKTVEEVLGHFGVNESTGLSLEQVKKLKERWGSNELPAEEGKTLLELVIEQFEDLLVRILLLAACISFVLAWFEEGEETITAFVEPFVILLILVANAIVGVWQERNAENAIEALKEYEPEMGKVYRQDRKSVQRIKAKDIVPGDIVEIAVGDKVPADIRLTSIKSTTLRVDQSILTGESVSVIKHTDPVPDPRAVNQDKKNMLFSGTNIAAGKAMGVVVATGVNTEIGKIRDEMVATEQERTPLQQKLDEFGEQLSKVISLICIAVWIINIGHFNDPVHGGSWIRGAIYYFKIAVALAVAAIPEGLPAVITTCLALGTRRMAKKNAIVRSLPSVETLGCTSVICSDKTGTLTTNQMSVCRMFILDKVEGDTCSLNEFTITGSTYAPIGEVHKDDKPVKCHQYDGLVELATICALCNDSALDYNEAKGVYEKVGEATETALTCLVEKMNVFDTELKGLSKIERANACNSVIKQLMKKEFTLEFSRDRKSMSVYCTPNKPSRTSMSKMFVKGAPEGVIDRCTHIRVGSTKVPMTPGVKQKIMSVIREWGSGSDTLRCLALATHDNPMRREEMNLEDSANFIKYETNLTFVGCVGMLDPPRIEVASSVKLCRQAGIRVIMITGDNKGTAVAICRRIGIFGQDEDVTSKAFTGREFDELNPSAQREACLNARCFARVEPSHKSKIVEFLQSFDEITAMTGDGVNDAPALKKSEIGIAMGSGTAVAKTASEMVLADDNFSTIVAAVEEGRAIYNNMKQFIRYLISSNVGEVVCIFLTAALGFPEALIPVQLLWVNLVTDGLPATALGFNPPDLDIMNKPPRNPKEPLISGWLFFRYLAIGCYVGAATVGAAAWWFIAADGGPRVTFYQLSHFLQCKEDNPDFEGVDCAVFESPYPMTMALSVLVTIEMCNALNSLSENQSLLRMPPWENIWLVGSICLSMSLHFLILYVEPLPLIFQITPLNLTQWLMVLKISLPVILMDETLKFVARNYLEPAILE

Intrinsic clearance = format: in vitro ADME, human; settings: for Thalf: human liver S9 0.5 mg/mL, 1 μM compound, NADPH, 37 °C; for microsomal CLint at 1 μM: human, liver S9 fraction, pH 7.4
SERCA2a [2] = target: T1, SERCA2a; experiment: oxalate-based Ca2+-uptake; format: biochemical, porcine; settings: cardiac SR
How it was run: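 Porcine left-ventricular SR vesicles (30 μg/mL) were prepared by differential centrifugation. Buffer: 50 mM MOPS, 100 mM KCl, 30 mg/mL sucrose, 10 mM potassium oxalate, 2 μM Fluo-4, free Ca2+ at pCa 8.0, 6.2 or 5.4, test compound 0.048–50 μM (two-fold series). Incubation 20 min at 22 °C, dark; 5 mM MgATP start; Fluo-4 decrease (ex 485/em 520 nm) tracked 15 min. Basal pCa 8.0 rate subtracted; Hill fit gives EC50 and % effect.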

[3] = Ca2+-ATPase [Ca2+]MAX EC50 (μM), [Ca2+]MAX (pCa 5.4), cardiac SR
[4] = Ca2+-ATPase [Ca2+]MID EC50 (μM), [Ca2+]MID (pCa 6.2), cardiac SR
[5] = Ca2+-Uptake [Ca2+]MAX EC50 (μM), [Ca2+]MAX (pCa 5.4)
[6] = Ca2+-Uptake [Ca2+]MID EC50 (μM), [Ca2+]MID (pCa 6.2)
[7] = [Ca2+]MAX (pCa 5.4), cardiac SR

Row | SMILES | Max increase (%) (SERCA2a [1]; [Ca2+]MAX (pCa 5.4)) | other results
1 | CCCN(Cc1ccccc1OC)C(=O)c1scc(C)c1C [Compound 2, N-(2-Methoxybenzyl)-3,4-dimethyl-N-propylthiophene-2-carboxamide] | 47±7.1% | 
2 | CCCN(Cc1ccccc1OC)C(=O)c1cc(C)cs1 [Compound 3, N-(2-Methoxybenzyl)-4-methyl-N-propylthiophene-2-carboxamide] | 45±9.2% | 
3 | CCCN(Cc1ccccc1OC)C(=O)c1cccs1 [Compound 4, N-(2-Methoxybenzyl)-N-propylthiophene-2-carboxamide] | 30±14% | 
4 | CCCN(Cc1ccccc1OC)C(=O)c1ccsc1 [Compound 5, N-(2-Methoxybenzyl)-N-propylthiophene-3-carboxamide] | 29±8.4% | 
5 | CCCN(Cc1ccccc1OC)C(=O)c1ccc(Cl)s1 [Compound 6, 5-Chloro-N-(2-methoxybenzyl)-N-propylthiophene-2-carboxamide] | 37±9.4% | 
6 | CCCN(Cc1ccccc1OC)C(=O)c1cc2ccccc2s1 [Compound 7, N-(2-Methoxybenzyl)-N-propylbenzo[b]thiophene-2-carboxamide] | 76% and 76±19% | 
7 | CCCN(Cc1ccccc1OC)C(=O)c1ccccc1C [Compound 9, N-(2-Methoxybenzyl)-2-methyl-N-propylbenzamide] | 28±10% | 
8 | CCCN(Cc1ccccc1OC)C(=O)c1cccc(C)c1 [Compound 10, N-(2-Methoxybenzyl)-3-methyl-N-propylbenzamide] | 59±13% | 
9 | CCCN(Cc1ccccc1OC)C(=O)c1ccc(C)cc1 [Compound 11, N-(2-Methoxybenzyl)-4-methyl-N-propylbenzamide] | 61±7.0% | 
10 | CCCN(Cc1ccccc1OC)C(=O)c1ccccc1F [Compound 12, 2-Fluoro-N-(2-methoxybenzyl)-N-propylbenzamide] | 40±10% | 
11 | CCCN(Cc1ccccc1OC)C(=O)c1cccc(F)c1 [Compound 13, 3-Fluoro-N-(2-methoxybenzyl)-N-propylbenzamide] | 53±17% | 
12 | CCCN(Cc1ccccc1OC)C(=O)c1ccc(F)cc1 [Compound 14, 4-Fluoro-N-(2-methoxybenzyl)-N-propylbenzamide] | 55±11% | 
13 | CCCN(Cc1ccccc1OC)C(=O)c1ccccc1Cl [Compound 15, 2-Chloro-N-(2-methoxybenzyl)-N-propylbenzamide] | 35±10% | 
14 | CCCN(Cc1ccccc1OC)C(=O)c1cccc(Cl)c1 [Compound 16, 3-Chloro-N-(2-methoxybenzyl)-N-propylbenzamide] | 61±9.4% | 
15 | CCCN(Cc1ccccc1OC)C(=O)c1ccc(Cl)cc1 [Compound 17, 4-Chloro-N-(2-methoxybenzyl)-N-propylbenzamide] | 64±7.6% | 
16 | CCCN(Cc1ccccc1OC)C(=O)c1ccccc1OC [Compound 18, 2-Methoxy-N-(2-methoxybenzyl)-N-propylbenzamide] | 27±9.3% | 
17 | CCCN(Cc1ccccc1OC)C(=O)c1cccc(OC)c1 [Compound 19, 3-Methoxy-N-(2-methoxybenzyl)-N-propylbenzamide] | 45±14% | 
18 | CCCN(Cc1ccccc1OC)C(=O)c1ccccc1C(F)(F)F [Compound 20, N-(2-Methoxybenzyl)-N-propyl-2-(trifluoromethyl)benzamide] | 51% and 51±17% | 
19 | CCCN(Cc1ccccc1OC)C(=O)c1cccc(Br)c1 [Compound 22, 3-Bromo-N-(2-methoxybenzyl)-N-propylbenzamide] | 46±5.5% | Thalf (Intrinsic clearance): 23.8 min; microsomal CLint at 1 μM (Intrinsic clearance): 56 ± 9 µL/min/mg; EC50 (SERCA2a [1]; [3]): 1.5 ± 0.31 µM; EC50 (SERCA2a [1]; [4]): 1.4 ± 0.8 µM; EC50 (SERCA2a [2]; [5]): 0.36 ± 0.14 µM; EC50 (SERCA2a [2]; [6]): 12.4 ± 8.4 µM; Ca2+-Uptake [Ca2+]MAX % effect (SERCA2a [2]; [Ca2+]MAX (pCa 5.4)): 11±3.8%; Ca2+-Uptake [Ca2+]MAX EC50 (μM) (SERCA2a [2]; [Ca2+]MAX (pCa 5.4)): decreased
20 | CCCN(Cc1ccccc1OC)C(=O)c1ccc(Br)c(Br)c1 [Compound 23, 3,4-Dibromo-N-(2-methoxybenzyl)-N-propylbenzamide] | 28±8.1% | Thalf (Intrinsic clearance): 15.3 min; microsomal CLint at 1 μM (Intrinsic clearance): 79 ± 19 µL/min/mg; EC50 (SERCA2a [1]; [3]): 0.9 ± 0.38 µM; EC50 (SERCA2a [1]; [4]): 15.3 ± 4.1 µM; Max decrease (%) (SERCA2a [1]; [Ca2+]MAX (pCa 5.4)): 28±9.0%; Ca2+-ATPase [Ca2+]MAX % effect (SERCA2a [1]; [7]): 28±8.1%; EC50 (SERCA2a [2]; [5]): > 50 µM; EC50 (SERCA2a [2]; [6]): 9.2 ± 1.5 µM
21 | CCCN(Cc1ccccc1OC)C(=O)c1cccc(Br)c1F [Compound 24, 3-Bromo-2-fluoro-N-(2-methoxybenzyl)-N-propylbenzamide] | 48±4.6% | Thalf (Intrinsic clearance): 51.3 min; microsomal CLint at 1 μM (Intrinsic clearance): 25 ± 4 µL/min/mg; EC50 (SERCA2a [1]; [3]): 3.4 ± 0.29 µM; EC50 (SERCA2a [1]; [4]): 3.3 ± 1.9 µM; Ca2+-ATPase [Ca2+]MAX % effect (SERCA2a [1]; [7]): 48±4.6%; Ca2+-ATPase [Ca2+]MID % effect (SERCA2a [1]; [Ca2+]MID (pCa 6.2), cardiac SR): 25±5.6%; EC50 (SERCA2a [2]; [5]): 1.4 ± 0.65 µM; EC50 (SERCA2a [2]; [6]): 0.83 ± 0.3 µM; Ca2+-Uptake [Ca2+]MAX % effect (SERCA2a [2]; [Ca2+]MAX (pCa 5.4)): 12±3.0%; Ca2+-Uptake [Ca2+]MID % effect (SERCA2a [2]; [Ca2+]MID (pCa 6.2)): 8.5±3.3%
22 | CCCN(Cc1ccccc1OC)C(=O)c1cc(F)cc(Br)c1 [Compound 26, 3-Bromo-5-fluoro-N-(2-methoxybenzyl)-N-propylbenzamide] | 33±6.5% | Thalf (Intrinsic clearance): 62.4 min; microsomal CLint at 1 μM (Intrinsic clearance): 22 ± 1.1 µL/min/mg; EC50 (SERCA2a [1]; [3]): 2.2 ± 0.27 µM; EC50 (SERCA2a [1]; [4]): 2.1 ± 0.88 µM; EC50 (SERCA2a [2]; [5]): 0.54 ± 0.3 µM; EC50 (SERCA2a [2]; [6]): > 50 µM; Ca2+-Uptake [Ca2+]MAX EC50 (μM) (SERCA2a [2]; [Ca2+]MAX (pCa 5.4)): decreased
23 | CCN(Cc1ccccc1OC)C(=O)c1cc(F)c(C)c(Br)c1 [Compound 54, 3-Bromo-N-ethyl-5-fluoro-N-(2-methoxybenzyl)-4-methylbenzamide] |  | Max decrease (%) (SERCA2a [1]; [Ca2+]MAX (pCa 5.4)): −70±3.4%; inhibition at 50 µM (SERCA2a [1]; read-out: inhibition of Ca2+-ATPase activity): 70%

The next lines start with results.

Row | Max increase (%) (SERCA2a [1]; [Ca2+]MAX (pCa 5.4)) | SMILES | other results
24 | 46±7.8% | CCCN(Cc1ccccc1OC)C(=O)c1cccc(Br)n1 [Compound 27, 6-Bromo-N-(2-methoxybenzyl)-N-propylpicolinamide] | 
25 | 28±5.7% | CCCN(Cc1ccccc1OC)C(=O)c1cncc(Br)c1 [Compound 28, 5-Bromo-N-(2-methoxybenzyl)-N-propylnicotinamide] | 
26 | 21±4.9% | CCCN(Cc1ccccc1OC)C(=O)c1ccnc(Br)c1 [Compound 29, 2-Bromo-N-(2-methoxybenzyl)-N-propylisonicotinamide] | 
27 | 24±9.1% | COc1ccccc1CNC(=O)c1cc(C)c(C)s1 [Compound 30, N-(2-methoxybenzyl)-4,5-dimethylthiophene-2-carboxamide] | 
28 | 52±9.2% | COc1ccccc1CN(C)C(=O)c1cc(C)c(C)s1 [Compound 31, N-(2-Methoxybenzyl)-N,4,5-trimethylthiophene-2-carboxamide] | 
29 | 43±7.9% | COc1ccccc1CN(C(=O)c1cc(C)c(C)s1)C(C)C [Compound 34, N-Isopropyl-N-(2-methoxybenzyl)-4,5-dimethylthiophene-2-carboxamide] | 
30 | 46±8.9% | COc1ccccc1CN(C(=O)c1cc(C)c(C)s1)C1CC1 [Compound 35, N-Cyclopropyl-N-(2-methoxybenzyl)-4,5-dimethylthiophene-2-carboxamide] | 
31 | abolished | COc1ccccc1CN(CCO)C(=O)c1cc(C)c(C)s1 [Compound 36, N-(2-Hydroxyethyl)-N-(2-methoxybenzyl)-4,5-dimethylthiophene-2-carboxamide] | 
32 | 22% and 22±8.6% | COc1ccccc1CN(CCCF)C(=O)c1cc(C)c(C)s1 [Compound 39, N-(3-Fluoropropyl)-N-(2-methoxybenzyl)-4,5-dimethylthiophene-2-carboxamide] | 
33 | 91% and 91±12.6% | COc1ccccc1CN(CCC(F)F)C(=O)c1cc(C)c(C)s1 [Compound 40, N-(3,3-Difluoropropyl)-N-(2-methoxybenzyl)-4,5-dimethylthiophene-2-carboxamide] | 
34 | 75% and 75±8.6% | COc1ccccc1CN(CCC(F)(F)F)C(=O)c1cc(C)c(C)s1 [Compound 41, N-(2-Methoxybenzyl)-4,5-dimethyl-N-(3,3,3-trifluoropropyl)thiophene-2-carboxamide] | 
35 | 22% and 22±6.4% | COc1cccc2c1CN(C(=O)c1cc(C)c(C)s1)CC2 [Compound 42, (4,5-diMethylthiophen-2-yl)(8-methoxy-3,4-dihydroisoquinolin-2(1H)-yl)methanone] | 
36 | abolished activity | CCCN(Cc1ccccc1)C(=O)c1cc(C)c(C)s1 [Compound 44, N-Benzyl-4,5-dimethyl-N-propylthiophene-2-carboxamide] | 
37 | 89% and 89±24% | CCCN(Cc1ccccc1F)C(=O)c1cc(C)c(C)s1 [Compound 48, N-(2-Fluorobenzyl)-4,5-dimethyl-N-propylthiophene-2-carboxamide] | 
38 | ablated activity | CCCN(Cc1ccncc1F)C(=O)c1cc(C)c(C)s1 [Compound 50, N-((3-Fluoropyridin-4-yl)methyl)-4,5-dimethyl-N-propylthiophene-2-carboxamide] | 
39 | 46±6.3% | CCN(Cc1ccccc1OC)C(=O)c1cccc(Br)c1 [Compound 51, 3-Bromo-N-ethyl-N-(2-methoxybenzyl)benzamide] | 
40 | 46±7.4% | CCN(Cc1ccccc1OC)C(=O)c1cccc(Br)c1F [Compound 52, 3-Bromo-N-ethyl-2-fluoro-N-(2-methoxybenzyl)benzamide] | 
41 | 45±8.4% | CCN(Cc1ccccc1OC)C(=O)c1ccc(F)c(Br)c1 [Compound 53, 3-Bromo-N-ethyl-4-fluoro-N-(2-methoxybenzyl)benzamide] | 
